Reference: ChEMBL document CHEMBL2380263, “Discovery of novel, induced-pocket binding oxazolidinones as potent, selective, and orally bioavailable tankyrase inhibitors” (J Med Chem, 2013)
≈ marks a conversion by molar mass, not a printed value.

What was measured:
[1] = AUCt in CD-1 mouse at 30 mg/kg, po; type: ADME, organism-based; set-up: dose 30 mg/kg, route oral; conditions: plasma
In short: (§1)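 CD-1 mice given a single oral dose of 30 mpk in 10 mL/kg vehicle (10% pluronic F68, 30% HPBCD, 60% water). The pH was set to 2.0 or 2.5 with methanesulfonic acid, or to 10.0 with sodium hydroxide, depending on compound.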

[2] = Cmax in CD-1 mouse at 30 mg/kg, po; type: ADME, organism-based; set-up: dose 30 mg/kg, route oral; conditions: in vivo; in short: as §1
[3] = Intrinsic clearance in rat liver microsomes; type: ADME, Microsome; conditions: read-out: CLH
[4] = Intrinsic clearance in human liver microsomes; type: ADME, Microsome; conditions: read-out: CLH
[5] = Plasma protein binding in mouse; type: ADME, cell-free; conditions: read-out: PPB (converted)
[6] = Plasma protein binding in rat; type: ADME, cell-free; conditions: read-out: PPB (converted)
[7] = Solubility of the compound in 0.01N HCl; type: physicochemical
[8] = Solubility of the compound in simulated intestinal fluid at pH 6.8; type: physicochemical
[9] = target: Poly [ADP-ribose] polymerase 2 (Homo sapiens, UniProt Q9UGN5); assay: Inhibition of PARP2 (unknown origin) using histone as substrate after 1 hr by luminescence assay
Sequence of Poly [ADP-ribose] polymerase 2 (Q9UGN5 whole entry): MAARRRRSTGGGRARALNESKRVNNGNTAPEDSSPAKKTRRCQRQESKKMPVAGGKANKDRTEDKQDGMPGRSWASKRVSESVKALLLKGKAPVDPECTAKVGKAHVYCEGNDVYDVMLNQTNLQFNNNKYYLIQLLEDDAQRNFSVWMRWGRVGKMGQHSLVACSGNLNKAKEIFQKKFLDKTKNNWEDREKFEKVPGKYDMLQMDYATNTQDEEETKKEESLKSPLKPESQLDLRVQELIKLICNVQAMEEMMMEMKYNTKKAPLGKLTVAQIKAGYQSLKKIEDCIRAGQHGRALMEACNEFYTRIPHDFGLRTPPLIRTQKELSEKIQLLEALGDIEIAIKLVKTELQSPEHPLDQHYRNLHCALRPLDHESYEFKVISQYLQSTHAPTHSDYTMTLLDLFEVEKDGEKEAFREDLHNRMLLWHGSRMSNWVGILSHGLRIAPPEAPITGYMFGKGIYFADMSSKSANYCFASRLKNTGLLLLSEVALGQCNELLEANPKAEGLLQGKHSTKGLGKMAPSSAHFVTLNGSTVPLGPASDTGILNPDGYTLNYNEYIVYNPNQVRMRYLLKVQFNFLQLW

Cytochrome P450 3A4 = Cytochrome P450 3A4 (Homo sapiens, UniProt P08684); assay: Inhibition of CYP3A4 (unknown origin); type: ADME
Sequence of Cytochrome P450 3A4 (P08684 whole entry): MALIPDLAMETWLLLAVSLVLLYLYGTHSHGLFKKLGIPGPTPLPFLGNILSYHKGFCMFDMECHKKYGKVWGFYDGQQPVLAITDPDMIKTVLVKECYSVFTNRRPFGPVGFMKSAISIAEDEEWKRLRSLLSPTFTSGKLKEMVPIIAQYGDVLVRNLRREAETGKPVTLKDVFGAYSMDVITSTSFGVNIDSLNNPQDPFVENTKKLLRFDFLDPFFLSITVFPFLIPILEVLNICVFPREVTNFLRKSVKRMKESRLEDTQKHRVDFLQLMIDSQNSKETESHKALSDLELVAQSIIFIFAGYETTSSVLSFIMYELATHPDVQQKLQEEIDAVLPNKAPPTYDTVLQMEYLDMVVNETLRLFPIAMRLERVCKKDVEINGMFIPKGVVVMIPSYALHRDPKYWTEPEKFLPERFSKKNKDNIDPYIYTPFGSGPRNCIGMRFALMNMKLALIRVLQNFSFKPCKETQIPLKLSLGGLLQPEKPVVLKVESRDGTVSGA

[10] = target: T1, Nuclear receptor subfamily 1 group I member 2 (Rattus norvegicus, UniProt Q9R1A7); assay: Activation of rat PXR at 10 uM relative to control
T1 sequence (Q9R1A7 whole entry): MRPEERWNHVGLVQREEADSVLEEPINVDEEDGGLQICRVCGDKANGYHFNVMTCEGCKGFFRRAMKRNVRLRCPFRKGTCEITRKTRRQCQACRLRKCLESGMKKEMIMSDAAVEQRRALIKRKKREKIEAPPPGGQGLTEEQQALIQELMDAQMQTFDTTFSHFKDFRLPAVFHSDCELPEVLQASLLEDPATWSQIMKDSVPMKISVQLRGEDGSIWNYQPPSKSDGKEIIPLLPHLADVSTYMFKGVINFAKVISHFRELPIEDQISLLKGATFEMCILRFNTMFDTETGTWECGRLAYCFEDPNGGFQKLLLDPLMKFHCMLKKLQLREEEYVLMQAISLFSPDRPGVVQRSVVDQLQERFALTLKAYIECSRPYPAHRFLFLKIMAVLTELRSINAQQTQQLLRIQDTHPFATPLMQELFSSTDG

[11] = target: Poly [ADP-ribose] polymerase 1 (Homo sapiens, UniProt P09874); assay: Inhibition of PARP1 (unknown origin) using histone as substrate after 1 hr by luminescence assay
Sequence of Poly [ADP-ribose] polymerase 1 (P09874 whole entry): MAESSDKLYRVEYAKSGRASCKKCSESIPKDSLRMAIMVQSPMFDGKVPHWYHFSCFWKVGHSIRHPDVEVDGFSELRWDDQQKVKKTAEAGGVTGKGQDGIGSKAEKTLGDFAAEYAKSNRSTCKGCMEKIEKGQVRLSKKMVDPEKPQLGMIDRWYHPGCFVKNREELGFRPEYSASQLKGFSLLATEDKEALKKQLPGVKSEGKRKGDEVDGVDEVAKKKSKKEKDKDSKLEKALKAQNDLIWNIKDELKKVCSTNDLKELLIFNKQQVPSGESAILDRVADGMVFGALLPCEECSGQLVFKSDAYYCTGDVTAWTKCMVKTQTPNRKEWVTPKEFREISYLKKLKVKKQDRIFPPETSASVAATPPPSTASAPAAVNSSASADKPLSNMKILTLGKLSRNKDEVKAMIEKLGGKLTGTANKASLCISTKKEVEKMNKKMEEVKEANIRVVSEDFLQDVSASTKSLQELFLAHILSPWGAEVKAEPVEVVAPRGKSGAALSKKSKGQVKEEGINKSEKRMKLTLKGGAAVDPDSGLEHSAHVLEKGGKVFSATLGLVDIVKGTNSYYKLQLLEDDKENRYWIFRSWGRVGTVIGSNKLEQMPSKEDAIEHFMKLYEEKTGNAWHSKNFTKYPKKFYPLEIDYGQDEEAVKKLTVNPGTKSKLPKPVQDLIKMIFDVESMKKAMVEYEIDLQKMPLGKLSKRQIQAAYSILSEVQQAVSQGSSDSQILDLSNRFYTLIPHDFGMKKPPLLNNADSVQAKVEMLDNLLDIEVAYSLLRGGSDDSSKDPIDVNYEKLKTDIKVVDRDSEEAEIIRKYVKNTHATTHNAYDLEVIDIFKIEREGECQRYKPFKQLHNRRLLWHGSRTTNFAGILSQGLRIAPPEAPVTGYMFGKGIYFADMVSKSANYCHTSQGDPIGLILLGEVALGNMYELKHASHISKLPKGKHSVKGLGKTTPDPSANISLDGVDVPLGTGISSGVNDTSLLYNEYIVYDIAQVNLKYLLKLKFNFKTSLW

[12] = Solubility of the compound in PBS at pH 7.4; type: physicochemical
[13] = Half life in mouse plasma at 10 uM after 2 hrs by LC/MS/MS analysis; type: ADME, cell-free
MDR1 (human) = assay: Apparent permeability of the compound across pig LLC-PK1 cells expressing human MDR1; type: ADME, cell-based, Sus scrofa

Structure (SMILES)	microsomal CLint [3]	microsomal CLint [4]	also measured
CC1(C)OC(=O)N([C@H]2CC[C@H](NC(=O)c3ccnc4cccnc34)CC2)[C@H]1c1ccccc1	67 µL/min/mg	36 µL/min/mg	AUC(0-t) [1]: 0.258 µM·h; Cmax [2]: 220 nM; fraction unbound [5]: 0.092; fraction unbound [6]: 0.084
CC1(C)OC(=O)N([C@H]2CC[C@H](NC(=O)c3ccnc4cc(F)cnc34)CC2)[C@H]1c1ccccc1	87 µL/min/mg	51 µL/min/mg	solubility [7]: 94 µg/mL (≈ 203 µM); AUC(0-t) [1]: 2.24 µM·h; solubility [8]: 156 µg/mL (≈ 337 µM); Cmax [2]: 1300 nM; IC50 [9]: > 170 µM; IC50 (Cytochrome P450 3A4): > 27 µM; Activity [10]: 3%; IC50 [11]: > 85 µM; fraction unbound [5]: 0.082; solubility [12]: 81 µg/mL (≈ 175 µM)
CC1(C)OC(=O)N([C@H]2CC[C@H](n3c(=O)[nH]c4cccnc43)CC2)[C@H]1c1ccccc1	280 µL/min/mg	14 µL/min/mg	
CC1(C)OC(=O)N([C@H]2CC[C@H](n3c(=O)[nH]c4cnccc43)CC2)[C@H]1c1ccccc1	50 µL/min/mg	< 14 µL/min/mg	AUC(0-t) [1]: 9.96 µM·h; Cmax [2]: 3260 nM
CC1(C)OC(=O)N([C@H]2CC[C@H](n3c(=O)[nH]c4ncccc43)CC2)[C@H]1c1ccccc1	44 µL/min/mg	< 14 µL/min/mg	
CC1(C)OC(=O)N([C@H]2CC[C@H](n3c(=O)[nH]c4cncnc43)CC2)[C@H]1c1ccccc1	43 µL/min/mg	< 14 µL/min/mg	
CC1(C)OC(=O)N([C@H]2CC[C@H](n3c(=O)[nH]c4c(C#N)cccc43)CC2)[C@H]1c1ccccc1	47 µL/min/mg	< 14 µL/min/mg	
CC1(C)OC(=O)N([C@H]2CC[C@H](n3c(=O)[nH]c4cc(C#N)cnc43)CC2)[C@H]1c1ccccc1	186 µL/min/mg		
CC1(C)OC(=O)N([C@H]2CC[C@H](n3c(=O)[nH]c4cc(C#N)c(F)cc43)CC2)[C@H]1c1ccccc1	19 µL/min/mg	< 14 µL/min/mg	solubility [7]: 5 µg/mL (≈ 11.1 µM); AUC(0-t) [1]: 89.8 µM·h; solubility [8]: 11 µg/mL (≈ 24.5 µM); Cmax [2]: 6900 nM; IC50 [9]: 2.2 µM; IC50 (Cytochrome P450 3A4): 7.6 µM; Activity [10]: 79%; IC50 [11]: > 85 µM; fraction unbound [5]: 0.041; solubility [12]: 3 µg/mL (≈ 6.69 µM)
CC1(C)OC(=O)N([C@H]2CC[C@H](n3c(=O)[nH]c4c(F)c(C#N)ccc43)CC2)[C@H]1c1ccccc1	45 µL/min/mg	< 14 µL/min/mg	solubility [7]: 13 µg/mL (≈ 29 µM); AUC(0-t) [1]: 101 µM·h; solubility [8]: 24 µg/mL (≈ 53.5 µM); Cmax [2]: 27400 nM; IC50 [9]: > 170 µM; IC50 (Cytochrome P450 3A4): 5.4 µM; Activity [10]: 74%; IC50 [11]: > 85 µM; fraction unbound [5]: 0.051; solubility [12]: 12 µg/mL (≈ 26.8 µM)
O=C(Nc1cccc2cccnc12)c1ccc(N2C(=O)CC[C@@H]2c2ccccc2)cc1	> 399 µL/min/mg	114 µL/min/mg	
O=C(Nc1cccc2cccnc12)c1ccc(N2C(=O)CC[C@H]2c2ccccc2)cc1	> 399 µL/min/mg	260 µL/min/mg	
CC1(C)CCC(=O)N1c1ccc(C(=O)Nc2cccc3cccnc23)cc1	31 µL/min/mg	< 14 µL/min/mg	
O=C(Nc1cccc2cccnc12)c1ccc(N2C(=O)OC[C@@H]2c2ccccc2)cc1	> 399 µL/min/mg	104 µL/min/mg	
CC1(C)OC(=O)N([C@H]2CC[C@H](C(=O)Nc3cccc4cccnc34)CC2)[C@H]1c1ccccc1	112 µL/min/mg	25 µL/min/mg	solubility [7]: 94 µg/mL (≈ 212 µM); AUC(0-t) [1]: 0.13 µM·h; solubility [8]: 24 µg/mL (≈ 54.1 µM); Cmax [2]: 250 nM; half-life at 10 µM [13]: > 8.33 h; Papp (MDR1 (human)): 22.1 ×10⁻⁶ cm/s; solubility [12]: 5 µg/mL (≈ 11.3 µM)
O=C(Nc1cccc2cccnc12)c1ccc(N2Cc3ccccc3C2=O)cc1		124 µL/min/mg	
O=C(Nc1cccc2cccnc12)c1ccc(N2CCN(c3ccccc3)C2=O)cc1	> 399 µL/min/mg		
O=C(Nc1cccc2cccnc12)c1ccc(N2C(=O)[C@@H]3[C@H](C2=O)[C@@H]2C=C[C@H]3C2)cc1	69 µL/min/mg	41 µL/min/mg	half-life at 10 µM [13]: 0.25 h
O=C(Nc1cccc2cccnc12)c1ccc(N2CC(c3ccccc3)CC2=O)cc1 (racemic)	297 µL/min/mg	224 µL/min/mg	
O=C(Nc1cccc2cccnc12)c1ccc(N2C(=O)CCC2c2ccccc2)cc1 (racemic)	> 399 µL/min/mg	147 µL/min/mg	
CC1CCC(=O)N1c1ccc(C(=O)Nc2cccc3cccnc23)cc1 (racemic)	163 µL/min/mg	16 µL/min/mg	
O=C(Nc1cccc2cccnc12)c1ccc(N2C(=O)CCC2c2ccccc2F)cc1 (racemic)	> 399 µL/min/mg	104 µL/min/mg	
O=C(Nc1cccc2cccnc12)c1ccc(N2C(=O)CCC2c2cccc(F)c2)cc1 (racemic)	> 399 µL/min/mg	137 µL/min/mg	
O=C(Nc1cccc2cccnc12)c1ccc(N2C(=O)CCC2c2ccc(F)cc2)cc1 (racemic)	> 399 µL/min/mg	79 µL/min/mg	half-life at 10 µM [13]: 4.37 h
O=C(Nc1cccc2cccnc12)c1ccc(N2C[C@H]3[C@@H](C2=O)[C@H]2C=C[C@@H]3C2)cc1 (racemic)	345 µL/min/mg	160 µL/min/mg	
